Measurements: PubChem BioAssay AID504382 (The Scripps Research Institute Molecular Screening Center, 2011)
The whole screen tested about 2,500 compounds, of which about 460 (18%) were called active. Only a sample is shown. Values without a mark were called inactive.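 How the source made its calls: active means mean activation above a cutoff of low control average plus 3 SD from the earlier screen (cut at about 12% in these data); inactive means the rest.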

Test: IANBD-channel fluorescence artefacts in buffer – biochemical, artefact control for cardiac RTF calcium sensitizer project, confirmation (AID 504382)
Conditions: IANBD fluorescence interference counterscreen, EC20 Ca2+, at 7.2 µM, active compounds read high, scaled: EC20 calcium 0, EC100 calcium 100
How it was run: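 timing = compound incubation 15 min at 25 °C before fluorescence reading | technique = fluorescence at 480 nm excitation, 540 nm emission | evaluation = interference relative to controls | replication = triplicate wells per compound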

Row | SMILES | fluorescence artifact activation
1 | Cn1c(=O)cc(N)n(Cc2ccccc2)c1=O | 14.3% (active)
2 | O=C1S/C(=C\c2ccc(N3CCOCC3)o2)C(=O)N1Cc1c(F)cccc1Cl | 226% (active)
3 | CCCCC1=CC2=C(c3ccco3)C(=O)C(C)(OC(=O)c3ccc(OC)cc3)C(=O)C2=CN1CCc1ccccn1 (stereo not drawn) | 5.57%
4 | CC[n+]1c(/C=C/N(C)c2ccccc2)oc2ccccc21 | -0.02%
5 | Cc1noc(NS(=O)(=O)c2ccc(NC(=O)CSc3nc4c(cc3C#N)CCC4)cc2)c1C | 0.31%
6 | CCc1cc(=O)n2c([nH]c3ccccc32)c1C#N | 0.24%
7 | CCOC(=O)C1(Cc2cccc(OC)c2)CCN(Cc2ccon2)CC1 | 1.14%
8 | O=C(/C=C/c1ccccc1[N+](=O)[O-])Nc1cccnc1 | 0.87%
9 | COc1ccc(C(=O)O)cc1S(=O)(=O)NCCc1ccccn1 | 0.58%
10 | O=C(Nc1cccc2c1N(C(=O)c1ccco1)CCC2)c1ccco1 | 5.02%
11 | COC(=O)Cn1c(C)c(/C=C/c2cc[n+](C)cc2)c2ccccc21 | 0.1%
12 | COc1ccccc1NC(=O)COC(=O)c1cnc(C)cn1 | 14.7% (active)
13 | Cc1nc2c(C#N)cnn2c2c1CCN(Cc1ccccc1)N2C | 138% (active)
14 | COc1ccc2nc3ccccc3nc2c1NC(=O)c1ccc(Cl)cc1Cl | 0.06%
15 | CCO[C@@H]1OC(C(=O)O)=C[C@H](c2coc3ccccc3c2=O)[C@H]1CCCO | 1.71%
16 | CC(=O)c1nnn(-c2nc(N3CCCC3)nc(N(c3ccccc3)c3ccccc3)n2)c1C | 0.23%
17 | O=C(c1cccs1)N1CCN=C1SCc1cccc(F)c1 | 0.02%
18 | COc1ccc(C(Nc2ccc(S(=O)(=O)NCC3CCCO3)cc2)C(=O)NC(C)(C)C)cc1OC (stereo not drawn) | 0.01%
19 | CCN(CC)c1ccc2cc(-c3nc(-c4cc5ccccc5oc4=O)cs3)c(=O)oc2c1 | -0.03%
20 | CC1(C)CC(=O)C2=C(C1)OC(N)=C(C#N)[C@@H]2c1ccccc1[N+](=O)[O-] | 7.58%
21 | COc1cccc(OCCCn2cc(/C=C3/C(=N)N4C=C(C)SC4=NC3=O)c3ccccc32)c1 | 0.05%
22 | CCn1c(C)c(CCC(=O)O)c(=O)n2nc(-c3ccccc3OC)cc12 | 0.2%
23 | Cc1nc(-n2[nH]c3c(c2=O)CCCC3)[nH]c(=O)c1Cc1ccccc1 | 7.51%
24 | CCOC(=O)c1c(-c2ccccc2)csc1NC(=O)/C(C#N)=C\c1ccc(O)c(OC)c1 | 0.5%

Row | SMILES | fluorescence artifact activation
25 | COc1ccc(N2CCN(C(=O)Cn3nnc(-c4ccccc4N)n3)CC2)cc1 | 20.6% (active)
26 | Cc1ccc(NC2OC(C(O)CO)C(O)C2O)cc1[N+](=O)[O-] (stereo not drawn) | 5.79%
27 | CN1C/C(=C\c2ccc(N3CCOCC3)cc2)C(=O)/C(=C/c2ccc(N3CCOCC3)cc2)C1 | 0.12%
28 | CNc1ccccc1C(C)(C)c1cc(C)[nH]n1 | 3.66%
29 | O=C(CSc1nncc2ccccc12)Nc1ccc(F)cc1 | 51.6% (active)
30 | COCCN(C(=S)Nc1cccc(OC)c1)C1CCN(C(C)=O)CC1 | 0.16%
31 | COc1cccc(CC(NC(C)=O)C(=O)NC2CCN(c3nc(C)cc(C)c3C#N)CC2)c1OC (stereo not drawn) | 6.12%
32 | COc1ccc(N2CCN(C(=O)c3ccc(OCC4CCCO4)cc3)CC2)cc1 (stereo not drawn) | 23.9% (active)
33 | CCOC(=O)C1=C(C)N=c2s/c(=C/c3ccc(OCC(=O)O)c(OC)c3)c(=O)n2C1c1ccc(Cl)cc1 (stereo not drawn) | -0.04%
34 | COc1ccc(C(=O)Nc2cc(C(C)=O)c(/C=C/N(C)C)oc2=O)cc1 | 9.8%
35 | Cc1ccc(C(=O)NCC(=O)OCC(=O)N(CC(C)C)c2c(N)n(Cc3ccccc3)c(=O)[nH]c2=O)cc1 | 0.05%
36 | Nc1nc(SCc2cccc(Br)c2)n[nH]1 | 0.03%
37 | CCOc1ccccc1C(=O)NN1C(=O)CCC1=O | 3.75%
38 | CC(=O)c1ccc(NC(=O)CN2C(=O)/C(=C/C=C/c3ccccc3)SC2=S)cc1 | 0.03%
39 | Cc1ccc(OCc2ccc(C(=O)O)o2)cc1C | -0.09%
40 | O=C(N/N=C/c1sc(N2CCOCC2)nc1-c1ccccc1)c1cccc(S(=O)(=O)N2CCCC2)c1 | 0%
41 | O=C(NCC(=O)N(CC1CCCO1)C1(C(=O)NC2CCCCC2)CCCCC1)c1ccccc1 (stereo not drawn) | -0.09%
42 | O=C(Oc1ccc2c(c1)O/C(=C\c1ccncc1)C2=O)c1ccccc1 | 33% (active)
43 | CCCCCC(C)NC(=S)NC(=O)c1cc(S(=O)(=O)N2CCOCC2)ccc1C (stereo not drawn) | 0.05%
44 | O=C(Cn1cc(/C=N/NC(=O)c2cccc3ccccc23)c2ccccc21)Nc1ccc(F)cc1 | 19.7% (active)
45 | CCN1CCN(C2=CC3=CC(=C(C#N)C#N)CCC3CC2)CC1 (stereo not drawn) | 0.47%
46 | O=C1NC2=C(C(=O)CCC2)C(c2ccccc2Cl)N1 (stereo not drawn) | 0.2%
47 | Cc1ccc(S(=O)(=O)NCCCCCC(=O)Nc2ccccc2C)cc1 | 8.11%
48 | COC1=C/C(=C/c2c(N)n3c(nc2=O)sc2cc(S(C)(=O)=O)ccc23)C=CC1=O | 0.11%
